Data reported in ChEMBL document CHEMBL4145683, “Total Synthesis and Structure-Activity Relationships Study of Odilorhabdins, a New Class of Peptides Showing Potent Antibacterial Activity” (J Med Chem, 2018).
≈ marks a conversion by molar mass, not a printed value. Calls of active or inactive are those of the source. No cut-off for these calls is given here. Positions of bridges follow the written chain, without caps; N, C: chain ends. Non-standard residues stand in square brackets, D forms with d. Residues, ends and D or L forms follow the SMILES beside them. *: point of attachment. X1 = CC[C@H](C)CCCCC(=O)*; Dab = NCC[C@H](N)C(=O)O

Experiments:
Klebsiella pneumoniae [1] = experiment: Antimicrobial activity against Klebsiella pneumoniae ATCC 13883 infected in neutropenic mouse pulmonary infection model assessed as reduction in lung bacterial load at 40 mg/kg, sc dosed 1 hr post infection and measured 8 hrs post infection relative to untreated control; assay type: functional
Method in brief: (§1)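 Mice were acclimatized for 5 days and made neutropenic with intraperitoneal cyclophosphamide (150 mg/kg on day 4, 100 mg/kg on day 1 pre-infection). They were infected intranasally with 2 × 10^6 CFU/mouse. At 1 h, a single SC dose was given in 10 mL/kg (6 mice/dose). […] A pretreatment group was sampled at 1 h. At 8 h, lungs were homogenized and plated on TSA for CFU. Analysis was one-way ANOVA with Dunnett's test vs vehicle.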

Klebsiella pneumoniae [2] = experiment: Antimicrobial activity against Klebsiella pneumoniae ATCC 13883 infected in neutropenic mouse pulmonary infection model assessed as reduction in lung bacterial load at 80 mg/kg, sc dosed 1 hr post infection and measured 8 hrs post infection relative to untreated control; assay type: functional; method in brief: as §1
Klebsiella pneumoniae [3] = experiment: Antimicrobial activity against Klebsiella pneumoniae ATCC 43816 by broth microdilution method; assay type: functional
Method in brief: (§2)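 Broth microdilution MIC per CLSI M07-A10, with inoculum prepared by direct colony suspension. Reference strains were from ATCC and NCTC.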

Escherichia coli [4] = experiment: Antimicrobial activity against Escherichia coli ATCC BAA-2452 by broth microdilution method; assay type: functional; method in brief: as §2
Klebsiella pneumoniae [5] = experiment: Antimicrobial activity against Klebsiella pneumoniae ATCC BAA-1905 by broth microdilution method; assay type: functional; method in brief: as §2
Klebsiella pneumoniae [6] = experiment: Antimicrobial activity against Klebsiella pneumoniae ATCC BAA-2146 by broth microdilution method; assay type: functional; method in brief: as §2
Klebsiella pneumoniae [7] = experiment: Antimicrobial activity against Klebsiella pneumoniae NCTC 13438 by broth microdilution method; assay type: functional; method in brief: as §2
Escherichia coli [8] = experiment: Antimicrobial activity against Escherichia coli ATCC BAA-2340 by broth microdilution method; assay type: functional; method in brief: as §2
Escherichia coli [9] = experiment: microbe, parasite or virus in culture; details: ATCC 25922
Klebsiella pneumoniae [10] = experiment: Antimicrobial activity against Klebsiella pneumoniae ATCC BAA-2473 by broth microdilution method; assay type: functional; method in brief: as §2
Escherichia coli [11] = experiment: Antimicrobial activity against Escherichia coli ATCC BAA-2469 by broth microdilution method; assay type: functional; method in brief: as §2
Klebsiella pneumoniae [12] = experiment: Antimicrobial activity against Klebsiella pneumoniae ATCC BAA-1904 by broth microdilution method; assay type: functional; method in brief: as §2
Enterobacter cloacae = experiment: Antimicrobial activity against Enterobacter cloacae ATCC BAA-2468 by broth microdilution method; assay type: functional
Klebsiella pneumoniae [13] = experiment: Antimicrobial activity against Klebsiella pneumoniae ATCC 13883 by broth microdilution method; assay type: functional; method in brief: as §2
Klebsiella pneumoniae [14] = experiment: Antimicrobial activity against Klebsiella pneumoniae ATCC BAA-2472 by broth microdilution method; assay type: functional; method in brief: as §2
Klebsiella pneumoniae [15] = experiment: Antimicrobial activity against Klebsiella pneumoniae NCTC 13442 by broth microdilution method; assay type: functional
Method in brief: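 CLSI broth microdilution with direct colony suspension inoculum, per CLSI M07-A10. Reference strain taken from the NCTC collection.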

Klebsiella pneumoniae [16] = experiment: Antimicrobial activity against Klebsiella pneumoniae NCTC 13439 by broth microdilution method; assay type: functional; method in brief: as §2
Klebsiella pneumoniae [17] = experiment: Antimicrobial activity against Klebsiella pneumoniae NCTC 13443 by broth microdilution method; assay type: functional; method in brief: as §2
Klebsiella pneumoniae [18] = experiment: Antimicrobial activity against Klebsiella pneumoniae ATCC 13883 infected in neutropenic mouse pulmonary infection model assessed as reduction in lung bacterial load at 30 mg/kg, iv dosed 1 hr post infection and measured 8 hrs post infection relative to untreated control; assay type: functional, organism-based
Method in brief: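 Neutropenia induced by intraperitoneal cyclophosphamide (150 mg/kg day 4, 100 mg/kg day 1 before infection); intranasal infection at 2 × 10^6 CFU/mouse. Single iv dose at 10 mL/kg given 1 h post-infection. An untreated group was sacrificed at 1 h for baseline burden. At 8 h, lungs were homogenized, serially diluted and plated on TSA for CFU. Comparison versus vehicle by one-way ANOVA with Dunnett's test.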

[19] = Inhibition of mammalian protein synthesis in rabbit reticulocyte lysate system incubated for 1 hr by mammalian cell-free transcription-translation assay; set-up: species or system Oryctolagus cuniculus
Escherichia coli [20] = experiment: Inhibition of bacterial protein synthesis in cell-free Escherichia coli incubated for 1 hr and measured for every 20 mins by bacterial cell-free transcription-translation assay; assay type: functional; details: Escherichia coli
Method in brief: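 E. coli cell-free coupled transcription-translation used a GFP gene in pEXP5-CT as template, started with 1 μg plasmid in 50 μL reactions. Feed buffer was added at 30 min, with incubation at 30 °C. Fluorescence (ex 475/em 520 nm) was read every 20 min. IC50 was taken at 1 h after feed addition from a four-parameter log(inhibitor)–response fit. Duplicates.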

[21] = test system: mammalian protein synthesis; experiment: Selectivity index, ratio of IC50 for inhibition of mammalian protein synthesis in rabbit reticulocyte lysate system incubated for 1 hr by mammalian cell-free transcription-translation assay to IC50 for Inhibition of bacterial protein synthesis in cell-free Escherichia coli; assay type: toxicity
[22] = Klebsiella pneumoniae, ATCC 43816, read-out: MIC

Row | Compound | MIC (Klebsiella pneumoniae [3]; [22]) [µg/mL] | MIC (Escherichia coli [4]) [µg/mL] | MIC (Klebsiella pneumoniae [5]) [µg/mL] | MIC (Klebsiella pneumoniae [6]) [µg/mL] | MIC (Klebsiella pneumoniae [7]) [µg/mL] | MIC (Escherichia coli [8]) [µg/mL] | MIC (Escherichia coli [9]) [µg/mL] | MIC (Klebsiella pneumoniae [10]) [µg/mL] | MIC (Escherichia coli [11]) [µg/mL] | MIC (Klebsiella pneumoniae [12]) [µg/mL] | MIC (Enterobacter cloacae) [µg/mL] | MIC (Klebsiella pneumoniae [13]) [µg/mL] | MIC (Klebsiella pneumoniae [14]) [µg/mL] | MIC (Klebsiella pneumoniae [15]) [µg/mL] | MIC (Klebsiella pneumoniae [16]) [µg/mL] | MIC (Klebsiella pneumoniae [17]) [µg/mL] | other results
1 | C[C@H](NC(=O)[C@@H](NC(=O)[C@@H](N)CCCCN)[C@@H](O)CN)C(=O)NCC(=O)N[C@H](CCCN)C(=O)N1CCC[C@H]1C(=O)N[C@@H](Cc1cnc[nH]1)C(=O)N[C@@H](CCCCN)C(=O)N/C(=C\CCNC(=N)N)C(=O)O.Cl | – | – | – | – | – | – | – | – | – | – | – | – | – | – | – | – | Activity (Klebsiella pneumoniae [1]): 2 log10CFU/ml; Activity (Klebsiella pneumoniae [2]): 3 log10CFU/ml
2 | C[C@@H](O)[C@H]1C(=O)N2C(C(=O)O)=C(SCCNC=N)C[C@H]12 [IMIPENEM ANHYDROUS] | 1 (≈ 3.34 µM) | > 64 | > 64 | > 64 | > 64 | 32 (≈ 107 µM) | 0.5 (≈ 1.67 µM) | > 64 | > 64 | 64 (≈ 214 µM) | > 64 | 2 (≈ 6.68 µM) | > 64 | > 64 | 64 (≈ 214 µM) | > 64 | –
3 | O=C(O)c1cn(C2CC2)c2cc(N3CCNCC3)c(F)cc2c1=O [CIPROFLOXACIN] | ≤ 0.125 | < 0.125 | > 64 | > 64 | > 64 | > 64 | < 0.25 | > 64 | > 64 | 0.5 (≈ 1.51 µM) | – | 0.5 (≈ 1.51 µM) | > 64 | 8 (≈ 24.1 µM) | 32 (≈ 96.6 µM) | > 64 | Activity (Klebsiella pneumoniae [18]): Active
4 | C[C@H](NC(=O)[C@@H](NC(=O)[C@@H](N)CCCCN)[C@@H](O)CN)C(=O)NCC(=O)N[C@H](CCCN)C(=O)N1CCC[C@H]1C(=O)N[C@@H](Cc1cnc[nH]1)C(=O)N[C@@H](CCCCN)C(=O)N/C(=C\CCNC(=N)N)C(=O)O | 4 (≈ 3.92 µM) | 16 (≈ 15.7 µM) | 8 (≈ 7.83 µM) | 4 (≈ 3.92 µM) | 8 (≈ 7.83 µM) | 16 (≈ 15.7 µM) | 16 (≈ 15.7 µM) | 4 (≈ 3.92 µM) | 16 (≈ 15.7 µM) | 4 (≈ 3.92 µM) | 4 (≈ 3.92 µM) | 4 (≈ 3.92 µM) | 4 (≈ 3.92 µM) | 4 (≈ 3.92 µM) | 4 (≈ 3.92 µM) | 4 (≈ 3.92 µM) | IC50 [19]: 168 µM; IC50 (Escherichia coli [20]): 0.55 µM; selectivity ratio at 1 h [21]: 300
5 | CC[C@H](C)CCCCC(=O)N[C@@H](CCN)C(=O)N[C@H](C(=O)N[C@@H](CCN)C(=O)N[C@H]1CCNC(=O)[C@H]([C@@H](C)O)NC(=O)[C@H](CCN)NC(=O)[C@H](CCN)NC(=O)[C@H](CC(C)C)NC(=O)[C@@H](Cc2ccccc2)NC(=O)[C@H](CCN)NC1=O)[C@@H](C)O (X1-[Dab]T[Dab][Dab][Dab][dF]L[Dab][Dab]T; lactam 4-C) | 0.5 (≈ 0.415 µM) | 0.5 (≈ 0.415 µM) | 0.5 (≈ 0.415 µM) | 1 (≈ 0.831 µM) | 0.5 (≈ 0.415 µM) | 0.5 (≈ 0.415 µM) | 0.5 (≈ 0.415 µM) | 0.5 (≈ 0.415 µM) | 0.5 (≈ 0.415 µM) | 0.5 (≈ 0.415 µM) | 0.5 (≈ 0.415 µM) | 1 (≈ 0.831 µM) | 0.5 (≈ 0.415 µM) | 0.5 (≈ 0.415 µM) | 0.5 (≈ 0.415 µM) | 0.5 (≈ 0.415 µM) | –
6 | GENTAMICIN | – | > 64 | 32 | > 64 | 2 | 1 | – | > 64 | > 64 | 16 | > 64 | 1 | > 64 | 0.25 | 1 | > 64 | MIC (Klebsiella pneumoniae [3]): 0.25 µg/mL
